Experimental data from ChEMBL document CHEMBL1154419, “Pharmacodynamic effects of telavancin against methicillin-resistant and methicillin-susceptible Staphylococcus aureus strains in the presence of human albumin or serum and in an in vitro kinetic model” (Antimicrob Agents Chemother, 2007).
Activity calls are given as the source filed them. The calls are words filed in the database; no cut-off is given here.

Experiments:
[1] = test system: Staphylococcus aureus; assay: Antibacterial activity against methicillin-susceptible Staphylococcus aureus ATCC 13709 assessed as change in bacterial burden at 1 mg/liter after 8 hrs; assay type: functional
[2] = test system: Staphylococcus aureus; assay: Antibacterial activity against methicillin-resistant Staphylococcus aureus ATCC 33591 assessed as change in bacterial burden at 1 mg/liter after 8 hrs; assay type: functional
Outline: (§1)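 In vitro kinetic model: spinner flask with 0.45-μm filter and prefilter, stirred, M-H broth at 37°C, starting inoculum approx. 5 × 10⁵ CFU/ml. Single initial drug dose of 1.0 to 40 mg/liter, with flow set to give a half-life of approx. 8 h. Viable counts at 0, 2, 4, 6, 8, 12 and 24 h. Duplicate runs per strain and concentration.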

[3] = test system: Staphylococcus aureus; assay: Antibacterial activity against methicillin-resistant Staphylococcus aureus ATCC 33591 assessed as change in bacterial burden at 2.5 mg/liter after 6 hrs; assay type: functional; outline: as §1
[4] = test system: Staphylococcus aureus; assay: Antibacterial activity against methicillin-susceptible Staphylococcus aureus ATCC 13709 assessed as change in bacterial burden at 5 mg/liter after 6 hrs; assay type: functional
[5] = test system: Staphylococcus aureus; assay: Antibacterial activity against methicillin-susceptible Staphylococcus aureus ATCC 13709 assessed as bacterial regrowth at 40 mg/liter Cmax; assay type: functional, organism-based
[6] = test system: Staphylococcus aureus; assay: Antibacterial activity against methicillin-susceptible Staphylococcus aureus ATCC 13709 assessed as bacterial killing at 50 times MIC after 24 hrs in presence of human albumin; assay type: functional, organism-based
[7] = test system: Staphylococcus aureus; assay: Antibacterial activity against methicillin-susceptible Staphylococcus aureus ATCC 13709 assessed as change in bacterial burden at 1 mg/liter after 24 hrs; assay type: functional
[8] = test system: Staphylococcus aureus; assay: Antibacterial activity against methicillin-susceptible Staphylococcus aureus ATCC 13709 assessed as change in bacterial burden at 40 mg/liter after 6 hrs; assay type: functional
[9] = test system: Staphylococcus aureus; assay: Antibacterial activity against methicillin-resistant Staphylococcus aureus ATCC 33591 assessed as change in bacterial burden at 5 mg/liter after 6 hrs; assay type: functional; outline: as §1
[10] = test system: Plasma; assay: Protein binding in human plasma; assay type: ADME, cell-free
[11] = test system: Staphylococcus aureus; assay: Antibacterial activity against methicillin-resistant Staphylococcus aureus ATCC 33591 assessed as change in bacterial burden at 10 mg/liter after 4 hrs; assay type: functional; outline: as §1
[12] = test system: Staphylococcus aureus; assay: Antibacterial activity against methicillin-susceptible Staphylococcus aureus ATCC 13709 assessed as change in bacterial burden at 1 mg/liter after 12 hrs; assay type: functional; outline: as §1
[13] = test system: Staphylococcus aureus; assay: Antibacterial activity against methicillin-susceptible Staphylococcus aureus ATCC 13709 assessed as bacterial killing at 10 times MIC after 6 hrs in MH-broth; assay type: functional, organism-based
[14] = test system: Staphylococcus aureus; assay: Antibacterial activity against methicillin-susceptible Staphylococcus aureus ATCC 13709 assessed as change in bacterial burden at 10 mg/liter after 24 hrs; assay type: functional; outline: as §1
[15] = test system: Staphylococcus aureus; assay: Antibacterial activity against methicillin-susceptible Staphylococcus aureus ATCC 13709 assessed as change in bacterial burden at 2.5 mg/liter after 2 hrs; assay type: functional
[16] = test system: Staphylococcus aureus; assay: Antibacterial activity against methicillin-susceptible Staphylococcus aureus ATCC 13709 assessed as change in bacterial burden at 1 mg/liter after 6 hrs; assay type: functional
[17] = test system: Staphylococcus aureus; assay: Antibacterial activity against methicillin-resistant Staphylococcus aureus ATCC 33591 assessed as change in bacterial burden at 10 mg/liter after 24 hrs; assay type: functional; outline: as §1
[18] = test system: Staphylococcus aureus; assay: Antibacterial activity against methicillin-susceptible Staphylococcus aureus ATCC 13709 assessed as change in bacterial burden at 20 mg/liter after 4 hrs; assay type: functional
[19] = test system: Staphylococcus aureus; assay: Antibacterial activity against methicillin-resistant Staphylococcus aureus ATCC 33591 assessed as change in bacterial burden at 2.5 mg/liter after 24 hrs; assay type: functional; outline: as §1
[20] = Ratio of AUC in in vitro kinetic model containing Mueller-Hinton broth and methicillin-susceptible Staphylococcus aureus ATCC 13709 to MIC for methicillin-susceptible Staphylococcus aureus ATCC 13709 in bacterial regrowth stage; assay type: functional
[21] = test system: Staphylococcus aureus; assay: Antibacterial activity against methicillin-susceptible Staphylococcus aureus ATCC 13709 assessed as change in bacterial burden at 2.5 mg/liter after 24 hrs; assay type: functional; outline: as §1
[22] = test system: Staphylococcus aureus; assay: Antibacterial activity against methicillin-susceptible Staphylococcus aureus ATCC 13709 assessed as change in bacterial burden at 2.5 mg/liter after 6 hrs; assay type: functional
[23] = test system: Staphylococcus aureus; assay: Antibacterial activity against methicillin-resistant Staphylococcus aureus ATCC 33591 assessed as bacterial killing at 50 times MIC after 24 hrs in presence of human albumin; assay type: functional, organism-based
Outline: (§2)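 Static time-kill in M-H broth, in M-H broth with 40 g/liter fatty-acid-free purified human albumin, or in M-H broth with inactivated 50% human serum. Inoculum approx. 5 × 10⁵ CFU/ml, drug at 0.5, 1, 2.5, 5, 10, 25 and 50× MIC, 37°C. Samples at 0, 3, 6, 12 and 24 h plated on blood agar, counted after 24 h. Detection limit 5 × 10¹ CFU/ml. Run in duplicate.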

[24] = test system: Staphylococcus aureus; assay: Antibacterial activity against methicillin-susceptible Staphylococcus aureus ATCC 13709 assessed as change in bacterial burden at 5 mg/liter after 12 hrs; assay type: functional
[25] = test system: Staphylococcus aureus; assay: Antibacterial activity against methicillin-susceptible Staphylococcus aureus ATCC 13709 assessed as change in bacterial burden at 10 mg/liter after 6 hrs; assay type: functional; outline: as §1
[26] = test system: Staphylococcus aureus; assay: Antibacterial activity against methicillin-resistant Staphylococcus aureus ATCC 33591 assessed as bacterial killing at 10 times MIC after 6 hrs in MH-broth; assay type: functional, organism-based
Outline: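 Strain diluted in M-H broth to approx. 10⁵ CFU/ml and grown 6 h into log phase, then split. Broth tubes got drug at 10× MIC directly. PBS tubes were transferred to PBS and held 3 h more, then dosed at 10× MIC. Growth controls were run in each medium. Viable counts at 0, 3, 6, 9, 12 and 24 h. Run in duplicate.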

[27] = test system: Staphylococcus aureus; assay: Antibacterial activity against methicillin-resistant Staphylococcus aureus ATCC 33591 assessed as change in bacterial burden at 10 mg/liter after 12 hrs; assay type: functional; outline: as §1
[28] = test system: Staphylococcus aureus; assay: Antibacterial activity against methicillin-resistant Staphylococcus aureus ATCC 33591 assessed as change in bacterial burden at 10 mg/liter after 6 hrs; assay type: functional; outline: as §1
[29] = test system: Staphylococcus aureus; assay: Antibacterial activity against methicillin-resistant Staphylococcus aureus ATCC 33591 assessed as change in bacterial burden at 10 mg/liter after 8 hrs; assay type: functional; outline: as §1
[30] = AUC (0 to 24 hrs) in human at 10 mg/kg once daily; assay type: ADME, organism-based; set-up: time < 24 hr, dose 10 mg/kg; details: plasma
[31] = test system: Staphylococcus aureus; assay: Antibacterial activity against methicillin-susceptible Staphylococcus aureus ATCC 13709 assessed as change in bacterial burden at 10 mg/liter after 2 hrs; assay type: functional; outline: as §1
[32] = test system: Staphylococcus aureus; assay: Antibacterial activity against methicillin-susceptible Staphylococcus aureus ATCC 13709 assessed as change in bacterial burden at 40 mg/liter after 4 hrs; assay type: functional
[33] = test system: Staphylococcus aureus; assay: Antibacterial activity against methicillin-susceptible Staphylococcus aureus ATCC 13709 in MH-broth; assay type: functional, organism-based
[34] = test system: Staphylococcus aureus; assay: Antibacterial activity against methicillin-resistant Staphylococcus aureus ATCC 33591 assessed as bacterial regrowth at 1 times MIC after 24 hrs in presence of human albumin; assay type: functional, organism-based; outline: as §2
[35] = test system: Staphylococcus aureus; assay: Antibacterial activity against methicillin-susceptible Staphylococcus aureus ATCC 13709 assessed as change in bacterial burden at 2.5 mg/liter after 12 hrs; assay type: functional
[36] = test system: Staphylococcus aureus; assay: Antibacterial activity against methicillin-susceptible Staphylococcus aureus ATCC 13709 assessed as change in bacterial burden at 5 mg/liter after 2 hrs; assay type: functional
[37] = test system: Staphylococcus aureus; assay: Antibacterial activity against methicillin-susceptible Staphylococcus aureus ATCC 13709 assessed as change in bacterial burden at 5 mg/liter after 8 hrs; assay type: functional

CCCCCCCCCCNCCN[C@@]1(C)C[C@H](O[C@H]2[C@H](Oc3c4cc5cc3Oc3ccc(cc3Cl)[C@@H](O)[C@@H](NC(=O)[C@@H](CC(C)C)NC)C(=O)N[C@@H](CC(N)=O)C(=O)N[C@H]5C(=O)N[C@H]3C(=O)N[C@H](C(=O)N[C@H](C(=O)O)c5cc(O)c(CNCP(=O)(O)O)c(O)c5-c5cc3ccc5O)[C@H](O)c3ccc(c(Cl)c3)O4)O[C@H](CO)[C@@H](O)[C@@H]2O)O[C@@H](C)[C@H]1O [TELAVANCIN]
deltalog10CFU/ml [1]: -2.6 | deltalog10CFU/ml [2]: -3.5 | deltalog10CFU/ml [3]: -2.7 | deltalog10CFU/ml [4]: -3.4 | Activity [5]: Active | Activity [6]: Active | deltalog10CFU/ml [7]: -0.5 | deltalog10CFU/ml [8]: -4.7 | deltalog10CFU/ml [9]: -3.1 | Activity [10]: 92% | deltalog10CFU/ml [11]: -2.2 | deltalog10CFU/ml [12]: -2.6 | Activity [13]: Active | deltalog10CFU/ml [14]: -4.5 | deltalog10CFU/ml [15]: -1.1 | deltalog10CFU/ml [16]: -2 | deltalog10CFU/ml [17]: -5.1 | deltalog10CFU/ml [18]: -2.9 | deltalog10CFU/ml [19]: -3.6 | Activity [20]: inactive | deltalog10CFU/ml [21]: -2.9 | deltalog10CFU/ml [22]: -2.6 | Activity [23]: Active | deltalog10CFU/ml [24]: -4.7 | deltalog10CFU/ml [25]: -3.3 | Activity [26]: Active | deltalog10CFU/ml [27]: -5.1 | deltalog10CFU/ml [28]: -3 | deltalog10CFU/ml [29]: -3.8 | AUC at 24 h [30]: 51000 ng·h/mL | deltalog10CFU/ml [31]: -1.2 | deltalog10CFU/ml [32]: -2.8 | Activity [33]: Dose-dependent effect | Activity [34]: Active | deltalog10CFU/ml [35]: -4.7 | deltalog10CFU/ml [36]: -1.2 | deltalog10CFU/ml [37]: -4
